Laboratory results reported in ChEMBL document CHEMBL3808379, “Isouronium and N-hydroxyguanidinium derivatives as Cell growth inhibitors: A comparative study” (Eur J Med Chem, 2016).

Columns and labels:
[1] = Cytotoxicity against human HL60 cells assessed as cell viability reduction incubated for 72 hrs by alamar blue assay; format: functional, cell-based; settings: HL-60, 72 h
How it was run: (§1)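 HL-60 cells in log phase, 40,000 per well, were treated in triplicate with compound at 10–100 µM (final, 1:100 from ddH2O stocks) or 1% ddH2O vehicle for 72 h at 37 °C. AlamarBlue was then added for 4.5 h in the dark and fluorescence read at ex 544/em 590 nm. Viability is blank-subtracted and expressed as % of vehicle. IC50 comes from a sigmoidal fit; ≥3 independent experiments.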

[2] = Binding affinity to salmon sperm DNA assessed as increase in thermal melting temperature by spectrophotometric analysis; settings: Salmonidae
[3] = Cytotoxicity against human Kelly cells assessed as cell viability reduction incubated for 72 hrs by alamar blue assay; format: functional, cell-based
How it was run: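 Kelly cells, 6000 per well, were allowed to attach for 24 h, then treated in triplicate at 0.1–100 µM final or with ddH2O vehicle for 72 h at 37 °C. AlamarBlue was added for 4.5 h in the dark and fluorescence read at ex 544/em 590 nm. Blank-subtracted % of vehicle; IC50 from a sigmoidal dose-response fit; ≥3 independent experiments.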

[4] = Cell cycle arrest in human Kelly cells assessed as accumulation at G2/M phase at 25 uM after 72 hrs by propidium iodide staining-based flow cytometric analysis (reference value: 13.84 +/- 0.76%); format: functional
[5] = Cell cycle arrest in human Kelly cells assessed as accumulation at S phase at 25 uM after 24 hrs by propidium iodide staining-based flow cytometric analysis (reference value: 18.67 +/- 1.9%); format: functional
[6] = Cell cycle arrest in human Kelly cells assessed as accumulation at G0/G1 phase at 25 uM after 72 hrs by propidium iodide staining-based flow cytometric analysis (reference value: 46.82 +/- 1.46%); format: functional
[7] = Cell cycle arrest in human Kelly cells assessed as accumulation at polyploid Gn phase at 50 uM after 24 hrs by propidium iodide staining-based flow cytometric analysis (reference value: 9.85 +/- 1.54%); format: functional
[8] = Cell cycle arrest in human Kelly cells assessed as accumulation at S phase at 25 uM after 72 hrs by propidium iodide staining-based flow cytometric analysis (reference value: 16.29 +/- 0.81%); format: functional
[9] = Cell cycle arrest in human Kelly cells assessed as accumulation at polyploid Gn phase at 50 uM after 72 hrs by propidium iodide staining-based flow cytometric analysis (reference value: 13.07 +/- 0.25%); format: functional
[10] = Cell cycle arrest in human Kelly cells assessed as accumulation at polyploid Gn phase at 50 uM after 48 hrs by propidium iodide staining-based flow cytometric analysis (reference value: 8.97 +/- 1.27%); format: functional
[11] = Cell cycle arrest in human Kelly cells assessed as accumulation at S phase at 50 uM after 48 hrs by propidium iodide staining-based flow cytometric analysis (reference value: 19.05 +/- 2.11%); format: functional
[12] = Cell cycle arrest in human Kelly cells assessed as accumulation at pre-G1 phase at 50 uM after 24 hrs by propidium iodide staining-based flow cytometric analysis (reference value: 6.12 +/- 0.95%); format: functional
[13] = Cell cycle arrest in human Kelly cells assessed as accumulation at G0/G1 phase at 50 uM after 72 hrs by propidium iodide staining-based flow cytometric analysis (reference value: 46.82 +/- 1.46%); format: functional
[14] = Cell cycle arrest in human Kelly cells assessed as accumulation at G2/M phase at 25 uM after 48 hrs by propidium iodide staining-based flow cytometric analysis (reference value: 13.68 +/- 0.74%); format: functional
[15] = Cell cycle arrest in human Kelly cells assessed as accumulation at G2/M phase at 50 uM after 72 hrs by propidium iodide staining-based flow cytometric analysis (reference value: 13.84 +/- 0.76%); format: functional
[16] = Cell cycle arrest in human Kelly cells assessed as accumulation at S phase at 50 uM after 24 hrs by propidium iodide staining-based flow cytometric analysis (reference value: 18.67 +/- 1.9%); format: functional
[17] = Cell cycle arrest in human Kelly cells assessed as accumulation at polyploid Gn phase at 25 uM after 72 hrs by propidium iodide staining-based flow cytometric analysis (reference value: 13.07 +/- 0.25%); format: functional
[18] = Cell cycle arrest in human Kelly cells assessed as accumulation at G0/G1 phase at 25 uM after 48 hrs by propidium iodide staining-based flow cytometric analysis (reference value: 52.54 +/- 2.32%); format: functional
[19] = Cell cycle arrest in human Kelly cells assessed as accumulation at pre-G1 phase at 25 uM after 48 hrs by propidium iodide staining-based flow cytometric analysis (reference value: 5.88 +/- 1.13%); format: functional
[20] = Cell cycle arrest in human Kelly cells assessed as accumulation at pre-G1 phase at 25 uM after 72 hrs by propidium iodide staining-based flow cytometric analysis (reference value: 10.21 +/- 2.85%); format: functional
[21] = Cell cycle arrest in human Kelly cells assessed as accumulation at S phase at 50 uM after 72 hrs by propidium iodide staining-based flow cytometric analysis (reference value: 16.29 +/- 0.81%); format: functional
[22] = Cell cycle arrest in human Kelly cells assessed as accumulation at G2/M phase at 25 uM after 24 hrs by propidium iodide staining-based flow cytometric analysis (reference value: 13.12 +/- 0.93%); format: functional
[23] = Cell cycle arrest in human Kelly cells assessed as accumulation at G0/G1 phase at 50 uM after 48 hrs by propidium iodide staining-based flow cytometric analysis (reference value: 52.54 +/- 2.32%); format: functional
[24] = Cell cycle arrest in human Kelly cells assessed as accumulation at polyploid Gn phase at 25 uM after 48 hrs by propidium iodide staining-based flow cytometric analysis (reference value: 8.97 +/- 1.27%); format: functional
[25] = Cell cycle arrest in human Kelly cells assessed as accumulation at G2/M phase at 50 uM after 48 hrs by propidium iodide staining-based flow cytometric analysis (reference value: 13.68 +/- 0.74%); format: functional
[26] = Cell cycle arrest in human Kelly cells assessed as accumulation at S phase at 25 uM after 48 hrs by propidium iodide staining-based flow cytometric analysis (reference value: 19.05 +/- 2.11%); format: functional
[27] = Cell cycle arrest in human Kelly cells assessed as accumulation at polyploid Gn phase at 25 uM after 24 hrs by propidium iodide staining-based flow cytometric analysis (reference value: 9.85 +/- 1.54%); format: functional
[28] = Cell cycle arrest in human Kelly cells assessed as accumulation at pre-G1 phase at 50 uM after 72 hrs by propidium iodide staining-based flow cytometric analysis (reference value: 10.21 +/- 2.85%); format: functional
[29] = Cell cycle arrest in human Kelly cells assessed as accumulation at G2/M phase at 50 uM after 24 hrs by propidium iodide staining-based flow cytometric analysis (reference value: 13.12 +/- 0.93%); format: functional
[30] = Cell cycle arrest in human Kelly cells assessed as accumulation at pre-G1 phase at 25 uM after 24 hrs by propidium iodide staining-based flow cytometric analysis (reference value: 6.12 +/- 0.95%); format: functional
[31] = Cell cycle arrest in human Kelly cells assessed as accumulation at G0/G1 phase at 25 uM after 24 hrs by propidium iodide staining-based flow cytometric analysis (reference value: 52.37 +/- 1.44%); format: functional
[32] = Cell cycle arrest in human Kelly cells assessed as accumulation at pre-G1 phase at 50 uM after 48 hrs by propidium iodide staining-based flow cytometric analysis (reference value: 5.88 +/- 1.13%); format: functional
[33] = Cell cycle arrest in human Kelly cells assessed as accumulation at G0/G1 phase at 50 uM after 24 hrs by propidium iodide staining-based flow cytometric analysis (reference value: 52.37 +/- 1.44%); format: functional
[34] = system: N=C(N)Oc1ccc(Sc2ccc(O)cc2)cc1; experiment: Inhibition of bovine brain tubulin polymerization assessed as rate of tubulin polymerization at 1 mM mesured at 30 s intervals for 60 mins by spectrophotometric analysis (reference value: 3.647 mOD/min); settings: Bos taurus
[35] = Dissociation constant, pKa of the compound; format: physicochemical
[36] = Cell cycle arrest in human HL60 cells assessed as accumulation at G2/M phase at 50 uM after 24 hrs by propidium iodide staining-based flow cytometric analysis (reference value: 16.73 +/- 0.59%); format: functional; settings: HL-60
[37] = Cell cycle arrest in human HL60 cells assessed as accumulation at G0/G1 phase at 50 uM after 48 hrs by propidium iodide staining-based flow cytometric analysis (reference value: 58.77 +/- 2.33%); format: functional; settings: HL-60
[38] = Cell cycle arrest in human HL60 cells assessed as accumulation at pre-G1 phase at 50 uM after 48 hrs by propidium iodide staining-based flow cytometric analysis (reference value: 1.41 +/- 0.32%); format: functional; settings: HL-60
[39] = Cell cycle arrest in human HL60 cells assessed as accumulation at S phase at 50 uM after 72 hrs by propidium iodide staining-based flow cytometric analysis (reference value: 23.58 +/- 1.38%); format: functional; settings: HL-60
[40] = Cell cycle arrest in human HL60 cells assessed as accumulation at polyploid Gn phase at 50 uM after 48 hrs by propidium iodide staining-based flow cytometric analysis (reference value: 3.02 +/- 0.56%); format: functional; settings: HL-60
[41] = Cell cycle arrest in human HL60 cells assessed as accumulation at pre-G1 phase at 50 uM after 24 hrs by propidium iodide staining-based flow cytometric analysis (reference value: 0.81 +/- 0.11%); format: functional; settings: HL-60
[42] = Cell cycle arrest in human HL60 cells assessed as accumulation at polyploid Gn phase at 50 uM after 24 hrs by propidium iodide staining-based flow cytometric analysis (reference value: 2.96 +/- 0.79%); format: functional; settings: HL-60
[43] = Cell cycle arrest in human HL60 cells assessed as accumulation at G2/M phase at 50 uM after 72 hrs by propidium iodide staining-based flow cytometric analysis (reference value: 10.53 +/- 0.81%); format: functional; settings: HL-60
[44] = Cell cycle arrest in human HL60 cells assessed as accumulation at S phase at 50 uM after 24 hrs by propidium iodide staining-based flow cytometric analysis (reference value: 24.46 +/- 1.15%); format: functional; settings: HL-60
[45] = Cell cycle arrest in human HL60 cells assessed as accumulation at polyploid Gn phase at 50 uM after 72 hrs by propidium iodide staining-based flow cytometric analysis (reference value: 3.43 +/- 0.48%); format: functional; settings: HL-60
[46] = Cytotoxicity against human HL60 cells assessed as cell viability reduction at 100 uM incubated for 72 hrs by alamar blue assay; format: functional; settings: HL-60, 72 h; how it was run: as §1
[47] = Cell cycle arrest in human HL60 cells assessed as accumulation at G2/M phase at 50 uM after 48 hrs by propidium iodide staining-based flow cytometric analysis (reference value: 11.35 +/- 1.05%); format: functional; settings: HL-60
[48] = Cell cycle arrest in human HL60 cells assessed as accumulation at S phase at 50 uM after 48 hrs by propidium iodide staining-based flow cytometric analysis (reference value: 24.29 +/- 1.37%); format: functional; settings: HL-60
[49] = Cell cycle arrest in human HL60 cells assessed as accumulation at pre-G1 phase at 50 uM after 72 hrs by propidium iodide staining-based flow cytometric analysis (reference value: 2.21 +/- 0.57%); format: functional; settings: HL-60
[50] = Cell cycle arrest in human HL60 cells assessed as accumulation at G0/G1 phase at 50 uM after 72 hrs by propidium iodide staining-based flow cytometric analysis (reference value: 59.5 +/- 1.5%); format: functional; settings: HL-60
[51] = Cell cycle arrest in human HL60 cells assessed as accumulation at G0/G1 phase at 50 uM after 24 hrs by propidium iodide staining-based flow cytometric analysis (reference value: 56.05 +/- 1.4%); format: functional; settings: HL-60

N=C(N)Oc1ccc(Cc2ccc(O)cc2)cc1
IC50 [1]: > 100 µM | ΔTm [2]: 2 °C

N=C(N)Oc1ccc(Oc2ccc(O)cc2)cc1
IC50 [3]: 17.3 µM | Activity [4]: 5.04% | Activity [5]: 25.6% | Activity [6]: 26.2% | Activity [7]: 7.77% | Activity [8]: 16.4% | Activity [9]: 2.69% | Activity [10]: 4.19% | Activity [11]: 11.7% | Activity [12]: 24.3% | Activity [13]: 29% | Activity [14]: 7.65% | Activity [15]: 2.44% | Activity [16]: 16% | Activity [17]: 4.09% | Activity [18]: 22.2% | Activity [19]: 38% | Activity [20]: 48.4% | Activity [21]: 17.3% | Activity [22]: 11.3% | Activity [23]: 25.2% | Activity [24]: 6.91% | Activity [25]: 3.5% | Activity [26]: 27.5% | Activity [27]: 13.5% | IC50 [1]: 36.9 µM | ΔTm [2]: 4 °C | Activity [28]: 49.5% | Activity [29]: 8.23% | Activity [30]: 20.4% | Activity [31]: 31.2% | Activity [32]: 50.7% | Activity [33]: 42.1%

Tubulin (Bos taurus) (from UniProt Q6B856+Q862L2+Q862F3)
Vmax [34]: 2.63 mOD/minute

c1ccc(NC2=NCCN2)cc1
pKa [35]: 9.16

N=C(N)Oc1ccccc1
pKa [35]: 8.29

N=C(N)Oc1ccc(NC(=O)c2ccc(OC(=N)N)cc2)cc1
IC50 [3]: > 100 µM | IC50 [1]: > 100 µM | ΔTm [2]: 2 °C

N=C(N)Oc1ccc(Sc2ccc(OC(=N)N)cc2)cc1
IC50 [3]: 28.7 µM | Activity [36]: 18.1% | Activity [37]: 38.3% | Activity [38]: 2.25% | Activity [39]: 15.6% | Activity [40]: 8.42% | Activity [41]: 1.46% | Activity [42]: 3.11% | Activity [43]: 21.9% | Activity [44]: 26.9% | Activity [45]: 22% | inhibition at 100 µM [46]: 95.8% | Activity [47]: 29.1% | IC50 [1]: 57.4 µM | Activity [48]: 21.9% | ΔTm [2]: 6 °C | Activity [49]: 4.87% | Activity [50]: 35.5% | Activity [51]: 52%

N=C(N)Nc1ccccc1 [PHENYLGUANIDINE]
pKa [35]: 10.9

N=C(N)Oc1ccc(Cc2ccc(OC(=N)N)cc2)cc1
IC50 [1]: > 100 µM | ΔTm [2]: 4 °C
